How the values were obtained:
[1] = tested on: U2OS; assay: Multiplex assay against U2OS; type: toxicity, cell-based; conditions: human
Procedure, shortened: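 Imaging took place on a CQ1 microscope at 37°C and 5% CO2 once compound had been added to live cells stained at seeding with Hoechst33342, BioTracker Green Microtubule Cytoskeleton Dye, MitoTracker Red and Annexin V Alexa Fluor 680. CellPathfinder machine-learning gating classed cells as Hoechst high-intensity objects or normal cells, classed normal cells as having healthy, pyknosed or fragmented nuclei, and classed pyknosed cells as mitotic or apoptotic. Tubulin, mitochondrial-mass and membrane-permeability phenotypes are per cents of the healthy-nucleus cells.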

[2] = tested on: HEK-293T; assay: Incucyte cell viability with HEK293T; type: toxicity, cell-based; conditions: human, 10 µM, compound concentration 10 uM; also: filed as whole numbers so only -1 and 0 and 1 occur
[3] = 12 h, 1 µM, compound concentration 1 uM, replicate 1
[4] = 12 h, 1 µM, compound concentration 1 uM, replicate 2
[5] = 12 h, 10 µM, compound concentration 10 uM, replicate 1
[6] = 12 h, 10 µM, compound concentration 10 uM, replicate 2
[7] = 24 h, 1 µM, compound concentration 1 uM, replicate 1
[8] = 24 h, 1 µM, compound concentration 1 uM, replicate 2
[9] = 24 h, 10 µM, compound concentration 10 uM, replicate 1
[10] = 24 h, 10 µM, compound concentration 10 uM, replicate 2
[11] = 6 h, replicate number 1, timepoint 6 hours
[12] = 12 h, replicate number 1, timepoint 12 hours
[13] = 18 h, replicate number 1, timepoint 18 hours
[14] = 24 h, replicate number 1, timepoint 24 hours

## CN(C)C/C=C/C(=O)Nc1cc2c(Nc3ccc(F)c(Cl)c3)ncnc2cc1O[C@H]1CCOC1.O=C(O)/C=C\C(=O)O.O=C(O)/C=C\C(=O)O [AFATINIB DIMALEATE]
[1]; [3]
  Population Apoptotic (%): 56%
  Population Fragmented Nuclei (%): 4%
  Population Healthy Nuclei (%): 85%
  Population Hoechst High Intensity Objects (%): 3%
  Population Membrane Permeable-Phenotype (%): 20%
  Population Mitochondria Different-Phenotype (%): 8%
  Population Mitotic Cells (%): 43%
  Population Normal (%): 96%
  Population Pyknosed Nuclei (%): 10%
  Population Tubulin-Different-Phenotype (%): 18%
[1]; [4]
  Population Apoptotic (%): 37%
  Population Fragmented Nuclei (%): 7%
  Population Healthy Nuclei (%): 86%
  Population Hoechst High Intensity Objects (%): 11%
  Population Membrane Permeable-Phenotype (%): 14%
  Population Mitochondria Different-Phenotype (%): 18%
  Population Mitotic Cells (%): 62%
  Population Normal (%): 88%
  Population Pyknosed Nuclei (%): 6%
  Population Tubulin-Different-Phenotype (%): 24%
[1]; [5]
  Population Apoptotic (%): 62%
  Population Healthy Nuclei (%): 56%
  Population Hoechst High Intensity Objects (%): 2%
  Population Membrane Permeable-Phenotype (%): 25%
  Population Mitochondria Different-Phenotype (%): 37%
  Population Mitotic Cells (%): 37%
  Population Normal (%): 97%
  Population Pyknosed Nuclei (%): 26%
  Population Tubulin-Different-Phenotype (%): 89%
[1]; [6]
  Population Apoptotic (%): 68%
  Population Fragmented Nuclei (%): 16%
  Population Healthy Nuclei (%): 47%
  Population Hoechst High Intensity Objects (%): 13%
  Population Membrane Permeable-Phenotype (%): 18%
  Population Mitochondria Different-Phenotype (%): 62%
  Population Mitotic Cells (%): 31%
  Population Normal (%): 86%
  Population Pyknosed Nuclei (%): 35%
  Population Tubulin-Different-Phenotype (%): 86%
[1]; [7]
  Population Apoptotic (%): 72%
  Population Fragmented Nuclei (%): 6%
  Population Healthy Nuclei (%): 85%
  Population Hoechst High Intensity Objects (%): 1%
  Population Membrane Permeable-Phenotype (%): 16%
  Population Mitochondria Different-Phenotype (%): 10%
  Population Mitotic Cells (%): 27%
  Population Normal (%): 98%
  Population Pyknosed Nuclei (%): 8%
  Population Tubulin-Different-Phenotype (%): 20%
[1]; [8]
  Population Apoptotic (%): 75%
  Population Fragmented Nuclei (%): 7%
  Population Healthy Nuclei (%): 87%
  Population Hoechst High Intensity Objects (%): 10%
  Population Membrane Permeable-Phenotype (%): 15%
  Population Mitochondria Different-Phenotype (%): 21%
  Population Mitotic Cells (%): 25%
  Population Normal (%): 89%
  Population Pyknosed Nuclei (%): 5%
  Population Tubulin-Different-Phenotype (%): 24%
[1]; [9]
  Population Apoptotic (%): 81%
  Population Fragmented Nuclei (%): 10%
  Population Healthy Nuclei (%): 65%
  Population Membrane Permeable-Phenotype (%): 26%
  Population Mitochondria Different-Phenotype (%): 66%
  Population Mitotic Cells (%): 18%
  Population Pyknosed Nuclei (%): 24%
  Population Tubulin-Different-Phenotype (%): 49%
[1]; [10]
  Population Apoptotic (%): 93%
  Population Fragmented Nuclei (%): 22%
  Population Healthy Nuclei (%): 41%
  Population Hoechst High Intensity Objects (%): 8%
  Population Membrane Permeable-Phenotype (%): 29%
  Population Mitochondria Different-Phenotype (%): 72%
  Population Mitotic Cells (%): 6%
  Population Normal (%): 91%
  Population Pyknosed Nuclei (%): 36%
  Population Tubulin-Different-Phenotype (%): 47%
[2]; [11]
  Growth Rate: 0
[2]; [12]
  Growth Rate: 0
[2]; [13]
  Growth Rate: 0
[2]; [14]
  Growth Rate: 0

## CC(C)(C)c1cnc(CSc2cnc(NC(=O)C3CCNCC3)s2)o1 [BMS-387032]
[1]; [3]
  Population Apoptotic (%): 26%
  Population Fragmented Nuclei (%): 13%
  Population Healthy Nuclei (%): 69%
  Population Hoechst High Intensity Objects (%): 4%
  Population Membrane Permeable-Phenotype (%): 15%
  Population Mitochondria Different-Phenotype (%): 17%
  Population Mitotic Cells (%): 73%
  Population Normal (%): 95%
  Population Pyknosed Nuclei (%): 16%
  Population Tubulin-Different-Phenotype (%): 39%
  Total Cell Count: 140
[1]; [4]
  Population Apoptotic (%): 14%
  Population Fragmented Nuclei (%): 11%
  Population Healthy Nuclei (%): 80%
  Population Hoechst High Intensity Objects (%): 15%
  Population Membrane Permeable-Phenotype (%): 21%
  Population Mitochondria Different-Phenotype (%): 31%
  Population Mitotic Cells (%): 85%
  Population Normal (%): 84%
  Population Pyknosed Nuclei (%): 7%
  Population Tubulin-Different-Phenotype (%): 37%
  Total Cell Count: 143
[1]; [5]
  Population Apoptotic (%): 40%
  Population Fragmented Nuclei (%): 18%
  Population Healthy Nuclei (%): 61%
  Population Hoechst High Intensity Objects (%): 3%
  Population Membrane Permeable-Phenotype (%): 22%
  Population Mitochondria Different-Phenotype (%): 26%
  Population Mitotic Cells (%): 60%
  Population Normal (%): 96%
  Population Pyknosed Nuclei (%): 19%
  Population Tubulin-Different-Phenotype (%): 31%
  Total Cell Count: 144
[1]; [6]
  Population Apoptotic (%): 18%
  Population Fragmented Nuclei (%): 19%
  Population Healthy Nuclei (%): 63%
  Population Hoechst High Intensity Objects (%): 13%
  Population Membrane Permeable-Phenotype (%): 10%
  Population Mitochondria Different-Phenotype (%): 47%
  Population Mitotic Cells (%): 81%
  Population Normal (%): 86%
  Population Pyknosed Nuclei (%): 17%
  Population Tubulin-Different-Phenotype (%): 25%
  Total Cell Count: 109
[1]; [7]
  Population Apoptotic (%): 82%
  Population Fragmented Nuclei (%): 13%
  Population Healthy Nuclei (%): 75%
  Population Hoechst High Intensity Objects (%): 5%
  Population Membrane Permeable-Phenotype (%): 23%
  Population Mitochondria Different-Phenotype (%): 34%
  Population Mitotic Cells (%): 17%
  Population Normal (%): 94%
  Population Pyknosed Nuclei (%): 10%
  Population Tubulin-Different-Phenotype (%): 38%
  Total Cell Count: 200
[1]; [8]
  Population Apoptotic (%): 55%
  Population Fragmented Nuclei (%): 11%
  Population Healthy Nuclei (%): 80%
  Population Hoechst High Intensity Objects (%): 8%
  Population Membrane Permeable-Phenotype (%): 22%
  Population Mitochondria Different-Phenotype (%): 36%
  Population Mitotic Cells (%): 44%
  Population Normal (%): 91%
  Population Pyknosed Nuclei (%): 8%
  Population Tubulin-Different-Phenotype (%): 36%
  Total Cell Count: 166
[1]; [9]
  Population Apoptotic (%): 64%
  Population Fragmented Nuclei (%): 22%
  Population Healthy Nuclei (%): 45%
  Population Hoechst High Intensity Objects (%): 9%
  Population Membrane Permeable-Phenotype (%): 29%
  Population Mitochondria Different-Phenotype (%): 43%
  Population Mitotic Cells (%): 35%
  Population Normal (%): 90%
  Population Pyknosed Nuclei (%): 32%
  Population Tubulin-Different-Phenotype (%): 41%
  Total Cell Count: 174
[1]; [10]
  Population Apoptotic (%): 78%
  Population Fragmented Nuclei (%): 12%
  Population Healthy Nuclei (%): 52%
  Population Hoechst High Intensity Objects (%): 17%
  Population Membrane Permeable-Phenotype (%): 24%
  Population Mitochondria Different-Phenotype (%): 41%
  Population Mitotic Cells (%): 21%
  Population Normal (%): 82%
  Population Pyknosed Nuclei (%): 34%
  Population Tubulin-Different-Phenotype (%): 27%
  Total Cell Count: 118
[2]; [11]
  Growth Rate: 0
[2]; [12]
  Growth Rate: 0
[2]; [13]
  Growth Rate: 0
[2]; [14]
  Growth Rate: 0

Reference: ChEMBL document CHEMBL4689842, “EUbOPEN Chemogenomics Library wave 1” (2021)
